Experimental data: ChEMBL document CHEMBL1133463, “Novel mutual prodrug of retinoic and butyric acids with enhanced anticancer activity” (J Med Chem, 2000)
“And” between values parts separate entries of the source, which are not always exact repeats. Equal entries are not always repeated.

Columns and labels:
HL-60 [1] = test: Differentiation activity was determined by evaluation of NBT reduction activity of HL-60 cells, % of NBT positive cells determined; type: functional, Homo sapiens
In short: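 HL-60 grown 2 days with or without compound at 0.25 μM. Cultures then given 0.1% NBT, stimulated with 0.4 μM PMA and incubated 30 min at 37 °C. At least 200 cells scored microscopically. % NBT-positive cells taken as stained/total, minus the untreated-culture value. Three independent experiments.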

3LLD122 = test: Concentration required to inhibit the colony formation of lung carcinoma (3LLD122) cell lines by 50%; type: functional, cell-based; details: Mus musculus
In short: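 Murine 3LLD122 (highly metastatic 3LL subclone) grown in RPMI with 10% FCS and 2 mM glutamine at 37 °C, 5% CO2. Compounds added to the upper layer of a semisolid agar bilayer. Aggregates of >20 cells scored as colonies after 7 days by inverted microscope. Drugs in DMSO at 1:1000 dilution (final DMSO ≤0.1%).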

HL-60 [2] = test: In vitro for the differentiation induction activity determined in the human myeloid leukemic cell line HL-60; type: functional; details: read-out: ED50 (the source's name)
In short: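 HL-60 treated 4 days. NBT reduction measured with 0.1% NBT plus 0.4 μM PMA for 30 min at 37 °C, scoring ≥200 cells, with the untreated background subtracted. ED50 is the concentration giving half-maximal NBT reduction, obtained by linear regression and averaged over three independent experiments.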

MIA PaCa-2 = test: Concentration required to inhibit the colony formation of pancreatic human (PACA) cell lines by 50%; type: functional, cell-based
In short: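 PaCa2 single-cell suspensions plated at 400 cells per 60-mm dish. Drug exposure began 24 h after plating. Colonies formed over 7-12 days, then were MeOH-fixed, Giemsa-stained, counted and compared with untreated control. Triplicate assays. Drugs in DMSO, final ≤0.1%.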

Compound	IC50 (3LLD122) [µM]	EC50 (HL-60 [2]) [µM]	IC50 (MIA PaCa-2) [µM]	NBT positive cells (HL-60 [1])
CC1=C(/C=C/C(C)=C/C=C/C(C)=C/C(=O)OCOC(=O)C(C)C)C(C)(C)CCC1				48% and 54% and 49%
CC1=C(/C=C/C(C)=C/C=C/C(C)=C/C(=O)OCOC(=O)C(C)(C)C)C(C)(C)CCC1				13% and 21% and 17%
CCC(=O)OCOC(=O)/C=C(C)/C=C/C=C(C)/C=C/C1=C(C)CCCC1(C)C				60% and 56% and 57%

Now from value to molecule, other results behind:

IC50 (3LLD122) [µM]	EC50 (HL-60 [2]) [µM]	IC50 (MIA PaCa-2) [µM]	Compound	NBT positive cells (HL-60 [1])
4.5	0.031	4	CCCC(=O)OCOC(=O)/C=C(C)/C=C/C=C(C)/C=C/C1=C(C)CCCC1(C)C	72% and 74% and 78%
35		30	CCCC(=O)OCOC(=O)C(C)(C)C [AN-9]	
> 1000	285	250	CCCC(=O)O [BUTYRIC ACID]	
33	1.25	9.5	CC1=C(/C=C/C(C)=C/C=C/C(C)=C/C(=O)O)C(C)(C)CCC1 [TRETINOIN]	21% and 30% and 22%
